Results published in ChEMBL document CHEMBL5634162, “Cyclohexylalanine-Containing α-Helical Amphipathic Peptide Targets Cardiolipin, Rescuing Mitochondrial Dysfunction in Kidney Injury” (J Med Chem, 2024).
The source made the active and inactive calls. No cut-off for these calls is given here. Where a SMILES comes first, the peptide text is derived from it. Bridges are numbered along the chain shown (N, C = ends). Roman numbers before positions name the chains, in order. [ ]: non-standard residue; d: D form. The star is where a group is joined. 5TAMRA = CN(C)c1ccc2c(c1)Oc1cc(N(C)C)ccc1C21OC(=O)c2cc(C(=O)*)ccc21; Cha = N[C@@H](CC1CCCCC1)C(=O)O

Tests used:
[1] = Drug uptake in CCCP-damaged mitochondria of human HeLa cells at 100 nM by MitoTracker probe based assay; format: ADME; details: 16 min, 0.1 µM, TDE = time-dependent effect
Procedure, shortened: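 HeLa cells given TAMRA-labelled peptide 100 nM for 3 h with MitoTracker staining; mitochondria damaged with 20 μM CCCP (30 min) or by CCCP during time-lapse confocal imaging. Red/green Pearson r calculated.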

[2] = system: Lipid bilayer; assay: Binding affinity to cardiolipin-rich POPC/POPE by SPR analysis
[3] = system: HeLa; assay: Cytoprotective activity against CCCP-induced cell death in human HeLa cells assessed as increase in cell survival measured for 4 hrs by fluorescence based analysis; format: functional
[4] = system: Mus musculus; assay: Protection against […] C57BL/6 mouse model assessed as increase in SOD-1 level at 1 mg/kg, ip administered thrice a week prior to induction of bilateral ischemia-reperfusion injury measured after 6 days by IHC analysis; format: functional, organism-based; details: time 6.0 day
[5] = system: Mus musculus; assay: Protection against […] C57BL/6 mouse model assessed as reduction in cast formation at 1 mg/kg, ip administered thrice a week prior to induction of bilateral ischemia-reperfusion injury measured after 6 days by IHC analysis; format: functional, organism-based; details: time 6.0 day
[6] = system: Epithelial cell; assay: Inhibition of H2O2-induced intracellular ROS level in human tubular epithelial cells at 20 to 60 nM pretreated for 3 hrs followed by H2O2 addition measured after 30 mins by H2DCFDA staining based analysis; format: functional; details: dose 20-60 nM
Procedure, shortened: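 hTECs seeded, 24 h later given peptide 3 h, then H2O2 1 mM for 30 min; H2DCFDA 25 μM for 30 min, washed, read in HBSS on plate reader at 37 °C (Ex/Em 485/535 nm).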

[7] = system: Mus musculus; assay: Protection against […] C57BL/6 mouse model assessed as reduction in tubular damage at 1 mg/kg, ip administered thrice a week prior to induction of bilateral ischemia-reperfusion injury measured after 6 days by IHC analysis; format: functional, organism-based; details: time 6.0 day
[8] = system: Mus musculus; assay: Protection against colistin-induced nephrotoxicity in C57BL/6 mouse model assessed as reduction in tubular casts at 1 mg/kg, ip administered once every other day measured after 7 days by […] analysis; format: functional, organism-based; details: time 7.0 day
Procedure, shortened: (§1)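 Seven-week-old male C57BL/6 mice got colistin 20 mg/kg SC daily for 7 days plus peptide 1 mg/kg intraperitoneally every other day; groups of n = 5 (control, colistin, colistin + peptide). Kidneys were taken at day 7. Cytochrome C was detected by immunohistochemistry (citrate antigen retrieval, HRP-polymer detection, hematoxylin counterstain). Sections were also stained with PAS and Masson's trichrome to score histologic damage and fibrosis.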

[9] = system: Mitochondria; assay: Inhibition of antimycin A-induced mitochondrial ROS generation in human HeLa cells incubated for 190 mins followed by antimycin A addition measured after 90 mins by MitoSOX probe based analysis; format: functional; details: dose lower […], dose upper 10.0 nM
Procedure, shortened: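 HeLa cells seeded, stained 24 h later with MitoSOX 5 μM for 10 min, washed, HBSS, read on plate reader at 37 °C (Ex/Em 510/580 nm).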

[10] = system: Mus musculus; assay: Protection against colistin-induced nephrotoxicity in C57BL/6 mouse model assessed as increase in SOD-1 level at 1 mg/kg, ip administered once every other day measured after 7 days by IHC analysis; format: functional, organism-based; details: time 7.0 day
Procedure, shortened: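 Male C57BL/6 mice, 7 weeks: colistin 20 mg/kg sc daily for 7 days, peptide 1 mg/kg ip once every other day, n = 5 per group. Day-7 kidney sections, citrate antigen retrieval, immunohistochemistry with HRP polymer secondary and hematoxylin counterstain; PAS and Masson's trichrome for damage.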

[11] = system: Mus musculus; assay: Protection against colistin-induced nephrotoxicity in C57BL/6 mouse model assessed as reduction in tubular dilation at 1 mg/kg, ip administered once every other day measured after 7 days by […] analysis; format: functional, organism-based; details: time 7.0 day; procedure, shortened: as §1
[12] = Drug uptake in mitochondria of human HeLa cells transfected with Drp1-eGFP at 100 nM incubated for 3 hrs by confocal microscopy; format: ADME; details: 0.1 µM
[13] = system: Mus musculus; assay: Protection against […] C57BL/6 mouse model assessed as reduction in serum BUN level at 1 mg/kg, ip administered thrice a week prior to induction of bilateral ischemia-reperfusion injury measured after 6 days; format: functional, organism-based; details: time 6.0 day
[14] = Drug uptake in human HeLa cells at 100 nM incubated for 3 hrs in presence of M-beta-CD by FACS analysis; format: ADME, cell-based; details: 0.1 µM
Procedure, shortened: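 HeLa cells pretreated 30 min with the endocytosis inhibitor (methyl-β-cyclodextrin for cholesterol depletion), then given 100 nM TAMRA-labelled peptide for 3 h and analysed by FACS.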

[15] = system: Epithelial cell; assay: Inhibition of H2O2-induced apoptosis in human tubular epithelial cells at 10 to 100 nM by Annexin V-FITC/PI staining based flow cytometry; format: functional; details: dose 10-100 nM
Procedure, shortened: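 hTECs exposed to H2O2 0.5 mM; annexin V-FITC/propidium iodide staining 15 min at room temperature in the dark, apoptosis and necrosis percentages by flow cytometry.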

[16] = system: Mus musculus; assay: Protection against […] C57BL/6 mouse model assessed as reduction in serum creatinine level at 1 mg/kg, ip administered thrice a week prior to induction of bilateral ischemia-reperfusion injury measured after 6 days; format: functional, organism-based; details: time 6.0 day
[17] = system: Mus musculus; assay: Protection against […] C57BL/6 mouse model assessed as increase in SOD-1 mRNA level at 1 mg/kg, ip administered thrice a week prior to induction of bilateral ischemia-reperfusion injury measured after 6 days by qPCR analysis; format: functional, organism-based; details: time 6.0 day
[18] = system: Epithelial cell; assay: Reversal of H2O2-induced mitochondrial dysfunction in human tubular epithelial cells assessed as increase in glycolytic PER level measured for 40 to 60 mins by Seahorse assay; format: functional, cell-based; details: dose 10-50 nM, time 40-60 min
Procedure, shortened: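 hTECs were exposed to H2O2 with peptide at 10 or 50 nM (n = 6 per group), then run on a Seahorse XFe96. OCR was read after sequential 2 μM oligomycin, 1 μM FCCP, and 0.5 μM rotenone/antimycin A. ECAR was read after 10 mM glucose, 1 μM oligomycin and 50 mM 2-DG. Glycolytic proton efflux rate was taken as glycoATP production rate.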

CC(=O)N[C@@H](CC1CCCCC1)C(=O)N[C@H]1CSSC[C@@H](C(=O)N[C@@H](CCCNC(=N)N)C(N)=O)NC(=O)[C@H](CC2CCCCC2)NC(=O)[C@H](CCCNC(=N)N)NC(=O)[C@H](CCCNC(=N)N)NC(=O)[C@H](CC2CCCCC2)NC(=O)[C@H](CC(C)C)NC(=O)[C@H](CCCNC(=N)N)NC(=O)[C@@H](NC(=O)[C@H](CC2CCCCC2)NC(=O)c2ccc3c(c2)C(=O)OC32c3ccc(N(C)C)cc3Oc3cc(N(C)C)ccc32)CSSC[C@@H](C(=O)N[C@@H](CCCNC(=N)N)C(N)=O)NC(=O)[C@H](CC2CCCCC2)NC(=O)[C@H](CCCNC(=N)N)NC(=O)[C@H](CCCNC(=N)N)NC(=O)[C@H](CC2CCCCC2)NC(=O)[C@H](CC(C)C)NC(=O)[C@H](CCCNC(=N)N)NC1=O (I: Ac-[Cha]CRL[Cha]RR[Cha]CR-NH2 / II: 5TAMRA-[Cha]CRL[Cha]RR[Cha]CR-NH2; disulfide I:2-II:9, I:9-II:2)
Drug uptake [1]: Tde
Activity [2]: Active
Activity [3]: Active
Activity [4]: Active
Activity [5]: Active
inhibition [6]: Active
Activity [7]: Active
Activity [8]: Active
inhibition [9]: Dose-Dependent Effect
Activity [10]: Active
Activity [11]: Active
Drug uptake [12]: Active
Activity [13]: Active
Drug uptake [14]: Not Active
inhibition [15]: Active
Activity [16]: Active
Activity [17]: Active
Activity [18]: Dose-Dependent Effect
